Test results taken from ChEMBL document CHEMBL1133754, “Synthesis and antiviral evaluation of halogenated beta-D- and -L-erythrofuranosylbenzimidazoles” (J Med Chem, 2000).

How the values were obtained:
[1] = Compound was tested for antiviral activity against Towne strain of HCMV in a yield reduction assay using HFF cells; assay type: functional; conditions: Homo sapiens
In short: (§1)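 HCMV Towne yield reduction in HFF cells, MOI 0.5; progeny titred by end-point dilution and plaque enumeration; IC50 from linear regression of percent inhibition against log drug concentration.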

HFF [2] = assay: Compound was tested for visual cytotoxicity on HFF cells unaffected by HCMV at the time of plaque enumeration; assay type: functional, cell-based; conditions: Homo sapiens
In short: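 Stationary HFF cells not affected by virus in plaque assay plates inspected microscopically for cytotoxicity at time of plaque enumeration; IC50 by regression of percent inhibition vs log concentration.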

Human alphaherpesvirus 1 = assay: Compound was tested for antiviral activity against HSV-1 assayed by ELISA in quadruplicate wells; assay type: functional, organism-based
In short: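 HSV-1 replication measured by ELISA in quadruplicate wells; IC50 from linear regression of percent inhibition against log drug concentration.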

HFF [3] = assay: Compound was tested for antiviral activity against AD169 strain of HCMV in a plaque reduction assay using HFF cells; assay type: functional, cell-based; conditions: Homo sapiens
Human betaherpesvirus 5 [4] = assay: Compound was tested for antiviral activity against HCMV in viral cytopathic effect (CPE) assay; assay type: functional, organism-based
In short: (§2)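 HCMV viral cytopathic effect scored microscopically as visible virus effects on cells; IC50 derived by linear regression of percent inhibition vs log drug concentration.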

HFF [5] = assay: Compound was tested for antiviral activity against Towne strain of HCMV in a plaque reduction assay using HFF cells; assay type: functional, cell-based; conditions: Homo sapiens
Human betaherpesvirus 5 [6] = assay: Compound was tested for antiviral activity against HCMV in DNA hybridization assay; assay type: functional, organism-based
In short: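 HCMV replication measured by DNA hybridization; IC50 from linear regression of percent inhibition against log drug concentration.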

[7] = (§3) Compound was tested for inhibition of KB cell growth in quadruplicate assay; assay type: functional, cell-based; conditions: Homo sapiens
In short: (§4)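 KB cell proliferation over two control population doublings; crystal violet staining with spectrophotometric quantification of eluted dye; quadruplicate assays; IC50 by linear regression of percent inhibition vs log concentration.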

HFF [8] = assay: Compound was tested for antiviral activity against wild-type AD169 virus of HCMV in plaque reduction assay using HFF cells; assay type: functional, cell-based; conditions: Homo sapiens
HFF [9] = assay: Compound was tested for antiviral activity against C-4 Towne virus of HCMV in yield reduction assay using HFF cells; assay type: functional, cell-based; conditions: Homo sapiens
HFF [10] = assay: Compound was tested for antiviral activity against 2916 strain of HCMV in plaque reduction assay using HFF cells; assay type: functional, cell-based; conditions: Homo sapiens
HFF [11] = assay: Compound was tested for antiviral activity against wild-type Towne virus of HCMV in plaque reduction assay using HFF cells; assay type: functional, cell-based; conditions: Homo sapiens
KB = assay: as §3; assay type: functional, cell-based; conditions: Homo sapiens; in short: as §4
HFF [12] = assay: Compound was tested for antiviral activity against wild-type Towne virus of HCMV in yield reduction assay using HFF cells; assay type: functional, cell-based; conditions: Homo sapiens; in short: as §1
HFF [13] = assay: Compound was tested for antiviral activity against C-4 Towne virus of HCMV in plaque reduction assay using HFF cells; assay type: functional, cell-based; conditions: Homo sapiens
[14] = Compound was tested for inhibition of MOLT 4 cells.; assay type: functional, cell-based, Homo sapiens
In short: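 Cytotoxicity in MOLT 4 cells (human T-cell lymphocytic leukemia line). IC50 from linear regression of percent inhibition against log drug concentration; >100 µM means IC50 was not reached at the highest concentration tested.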

HFF [15] = assay: (§5) Compound was tested for antiviral activity against C-4 Towne strain of HCMV in yield reduction assay using HFF cells; assay type: functional; conditions: Homo sapiens
Human betaherpesvirus 5 [16] = assay: Compound was tested for antiviral activity against HCMV in viral cytopathic effect(CPE) assay; assay type: functional, organism-based; in short: as §2
HFF [17] = assay: (§6) Compound was tested for antiviral activity against wild-type Towne strain of HCMV in yield reduction assay using HFF cells; assay type: functional; conditions: Homo sapiens; in short: as §1
HFF [18] = assay: Compound was tested for antiviral activity against 2916 type AD169 virus of HCMV in plaque reduction assay using HFF cells; assay type: functional, cell-based; conditions: Homo sapiens
HFF [19] = assay: Compound was tested for antiviral activity against AD169 strain of HCMV in a plaque assay using HFF cells; assay type: functional, cell-based; conditions: Homo sapiens
HFF [20] = assay: (§7) Compound was tested for antiviral activity against wild-type AD169 strain of HCMV in yield reduction assay using HFF cells; assay type: functional, cell-based; conditions: Homo sapiens
HFF [21] = assay: (§8) Compound was tested for antiviral activity against 2916 AD169 strain of HCMV in yield reduction assay using HFF cells; assay type: functional, cell-based; conditions: Homo sapiens
HFF [22] = assay: as §7; assay type: functional; conditions: Homo sapiens
HFF [23] = assay: as §6; assay type: functional, cell-based; conditions: Homo sapiens; in short: as §1
HFF [24] = assay: as §5; assay type: functional, cell-based; conditions: Homo sapiens
HFF [25] = assay: as §8; assay type: functional; conditions: Homo sapiens

Compound | IC90 [1] [nM] | IC50 (HFF [2]) [nM] | IC50 (Human alphaherpesvirus 1) [nM] | IC50 (Human betaherpesvirus 5 [4]) [nM] | IC50 (HFF [5]) [nM] | IC50 (Human betaherpesvirus 5 [6]) [nM] | IC50 [7] [nM] | IC50 (KB) [nM] | IC50 [14] [nM] | other results
CC(=O)OC1[C@@H](OC(C)=O)CO[C@H]1n1c(Br)nc2cc(Cl)c(Cl)cc21 (stereo partly drawn) | 50 | 59000 | > 100000 | 50 | 220 | 210 | 60000 |  |  | IC50 (HFF [3]): 50 nM
CC(=O)OC1[C@@H](OC(C)=O)CO[C@H]1n1c(Cl)nc2cc(Cl)c(Cl)cc21 (stereo partly drawn) | 100 | 41000 | > 100000 | 100 | 250 | 330 | 45000 |  |  | 
OC[C@H]1O[C@@H](n2c(Br)nc3cc(Cl)c(Cl)cc32)[C@H](O)[C@@H]1O | 200 | 118000 | 130000 | 300 | 700 | 520 |  | > 100000 |  | IC50 (HFF [8]): 340 nM; IC90 (HFF [9]): 8000 nM; IC50 (HFF [10]): 410 nM; IC50 (HFF [11]): 1700 nM; IC50 (HFF [12]): 300 nM; IC50 (HFF [13]): 31000 nM
OC[C@H]1O[C@@H](n2c(Cl)nc3cc(Cl)c(Cl)cc32)[C@H](O)[C@@H]1O | 1300 |  |  |  | 2800 |  | 210000 |  |  | 
O[C@@H]1COC(n2c(Cl)nc3cc(Cl)c(Cl)cc32)[C@@H]1O (stereo partly drawn) | 120 | 32000 | > 100000 | 100 | 240 | 100 | 60000 |  |  | 
CC(C)Nc1nc2cc(Cl)c(Cl)cc2n1C1OC[C@H](O)[C@@H]1O (stereo partly drawn) |  |  |  | 2300 |  | 800 |  |  | 15000 | 
CC(C)Nc1nc2c(Br)c(Cl)c(Cl)cc2n1C1OC[C@@H](O)[C@H]1O (stereo partly drawn) |  |  |  | 1000 |  | 160 |  |  | 13000 | 
O[C@@H]1COC(n2c(Cc3ccccc3S)nc3cc(Cl)c(Cl)cc32)[C@@H]1O (stereo partly drawn) |  | 32000 | 65000 | > 10000 | 32000 | > 10000 |  | 60000 |  | 
CC(C)Nc1nc2cc(Cl)c(Cl)cc2n1C1OC[C@@H](O)[C@H]1O (stereo partly drawn) | 5000 | > 100000 | > 100000 |  | 7900 | 420 |  | > 100000 | 84000 | IC90 (HFF [15]): 8500 nM; IC50 (HFF [3]): 1800 nM; IC50 (Human betaherpesvirus 5 [16]): 800 nM; IC90 (HFF [17]): 6900 nM
O[C@@H]1COC(n2c(NC3CC3)nc3cc(Cl)c(Cl)cc32)[C@@H]1O (stereo partly drawn) | 6800 | > 100000 | > 100000 | 600 | 19000 | 260 | > 100000 |  | 132000 | IC90 (HFF [15]): 5000 nM; IC90 (HFF [17]): 10000 nM
O[C@@H]1C(n2c(NC3CC3)nc3cc(Cl)c(Cl)cc32)OC[C@@H]1O (stereo partly drawn) |  |  |  | 2300 |  | 2000 |  |  | 43000 | 
O[C@@H]1COC(n2c(Br)nc3cc(Cl)c(Cl)cc32)[C@@H]1O (stereo partly drawn) | 60 | 32000 | 50000 | 50 | 240 | 230 |  | 50000 | 47000 | IC50 (HFF [8]): 30 nM; IC50 (HFF [18]): 30 nM; IC50 (HFF [3]): 40 nM; IC50 (HFF [11]): 230 nM; IC50 (HFF [13]): 12000 nM
CC(C)Nc1nc2c(Cl)c(Cl)c(Cl)cc2n1C1OC[C@H](O)[C@@H]1O (stereo partly drawn) |  |  |  | 800 |  | 150 |  |  |  | 
CC(C)Nc1nc2cc(Cl)c(Cl)cc2n1C1O[C@@H](CO)[C@H](O)[C@@H]1O (stereo partly drawn) | 600 | > 100000 | > 100000 |  |  | 100 | 65000 |  |  | IC90 (HFF [15]): 700 nM; IC50 (HFF [19]): 450 nM; IC90 (HFF [17]): 590 nM; IC50 (HFF [20]): 330 nM; IC50 (HFF [21]): > 100000 nM
Nc1nc2c(ncn2COC(CO)CO)c(=O)[nH]1 [GANCICLOVIR] | 1600 | > 100000 |  |  |  | 880 |  | > 100000 |  | IC90 (HFF [22]): 3300 nM; IC50 (HFF [23]): 4500 nM; IC50 (Human betaherpesvirus 5 [16]): 2000 nM; IC90 (HFF [24]): 4100 nM; IC90 (HFF [25]): 3600 nM
